# Assay results as given in the EternaBench riboswitch data.
# Test system: MS2 coat protein
# Assay: apparent Kd, MS2 coat protein; higher = weaker binding; RNA-MaP array; FMN 200 µM where present
# Method in brief: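 The apparent Kd is the median of filtered binding-curve fits, one per cluster, to green signal normalised to red-channel RNA signal and control-cluster median Fmax. The clusters were on Illumina sequencing chips, and stalled E. coli RNA polymerase had transcribed the designs on them. Titration used SNAP-549-labelled MS2 coat protein from 0.7 or 1.5 nM, doubling to 3 µM, without and then with constant ligand, in 100 mM Tris-HCl pH 7.5, 80 mM KCl, 4 mM MgCl2, BSA, DTT, yeast tRNA and Tween-20.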
# [1] = designed as: OFF switch for flavin mononucleotide, no ligand
# [2] = ligand present: flavin mononucleotide, designed as: OFF switch for flavin mononucleotide
# [3] = designed as: ON switch for flavin mononucleotide, no ligand
# [4] = ligand present: flavin mononucleotide, designed as: ON switch for flavin mononucleotide
sequence,measurement,setting,value
GUGACGAAUGUAGGAUAUGCUGAGGAUAACUCAGCAGAAGGACAUGAGGAUCACCCAUGUCAUCCUAAUAAUAAAUAACGUCAC,apparent Kd,[1],14.8 nM
same,apparent Kd,[2],18.8 nM
ACAUGAGGAUCACCCAUGUAUUUGUAGGAUAUACUCUAUUGUUUAUUACUCUAGUUAAUAUGUUUGUAGAAGGACAUUACAUGA,apparent Kd,[1],7.94 nM
same,apparent Kd,[2],10.8 nM
GUCUCGUCAGGAUAUGACGCUACAUUUUUUUUUUAGAAGAGUCAGAAGGGACAUGAGGAUCACCCAUGUGAUUC,apparent Kd,[1],288 nM
same,apparent Kd,[2],218 nM
GUCGGAAACGACAAAAGUAGCAUACGAGAAGGUUGAUCCAAGACAUGAGGAUCACCCAUGUAGAUAGAGGAUAUUGAAUGCUAC,apparent Kd,[3],310 nM
same,apparent Kd,[4],244 nM
AGAUUUGUACAUGAGGAUCACCCAUGUUAAUAGGUGUUUGUCAGAAGGCAUUAAGAGAGAAUUAAUGAGGAUAUGAAGUUUCAU,apparent Kd,[3],59.2 nM
same,apparent Kd,[4],36.2 nM
AGCAUGUUAGGAUAUGCGAAGUCAGGACACACACUGACGAAGCAGAAGGAACAUGAGGAUCACCCAUGUAAGCA,apparent Kd,[1],71.8 nM
same,apparent Kd,[2],45.7 nM
AUAUUACGAGGAUAUCGUCUCUCCCACAUGAGGAUCACCCAUGUUAUCCAUGUUUCGUUUCGAGAAGGCGUAAGUU,apparent Kd,[1],75.9 nM
same,apparent Kd,[2],58 nM
UCAGGCUUCGAGAAGGACAUGAGGAUCACCCAUGUUAACAUGUAGCAGCCGUGAGGCUGCAUCAUGUAGGAUAUCGGAGUCUGC,apparent Kd,[1],6.07 nM
same,apparent Kd,[2],7.07 nM
CCGAAACCUCAGAAGGACCACAUGAGGAUCACCCAUGUCAAGCAAAACGGUAGGAUAUGAGGGAAAAGUCGGUGUACCCGACAG,apparent Kd,[3],8.93 nM
same,apparent Kd,[4],5.76 nM
GGUACUCAAAGAGUACCACUACGAACAUGAGGAUCACCCAUGUAGGAUAUGCUACUCAAAGAGUAGCAGAAGGACAUGUGCCUA,apparent Kd,[1],17.9 nM
same,apparent Kd,[2],123 nM
CAUCUCCCUUUUACAUGAGGAUCACCCAUGUUUUCAUAUUGAGAGGAUAUCGUAUUUGGAAACAUCGAGAAGGCUCAUUUGUAU,apparent Kd,[3],536 nM
same,apparent Kd,[4],175 nM
AAGAGGCUAGGAUAUACAUGAGGAUCACCCAUGUGAGGGCACGGCCGGCGCGUGGCCGGUAGAAGGAGUCAAAA,apparent Kd,[1],21.3 nM
same,apparent Kd,[2],22.6 nM
UGGUACAUCGGAGGAUAUCAUGUAGAUACAUGAGGAUCACCCAUGUCGUACGAUAGUACGGAGAUUGAGAAGGCCGAUGUACCU,apparent Kd,[3],30.5 nM
same,apparent Kd,[4],16.6 nM
CUGAAUAGAGGAUAUUGUACUGCUGACAUGAGGAUCACCCAUGUAUGUUAACUCGGCCGUCGAGAAGGCUAACAUA,apparent Kd,[1],42.8 nM
same,apparent Kd,[2],26.7 nM
GUCCUUAACAAGGAUAUCGGGCGGGUUUUUGUUUGAGAAGGUGUGACAUGAGGAUCACCCAUGUGGCGCGUGGG,apparent Kd,[1],355 nM
same,apparent Kd,[2],383 nM
AAUUAGGUCACAGGAUAUACUACAUCCAAUGCUGUAGAAGGGUGACACAUUCUGUGCAGACAUGAGGAUCACCCAUGUAACCAC,apparent Kd,[3],27.9 nM
same,apparent Kd,[4],12.8 nM
GGAUAGGACAGAGGAUAUACGUGCUCGAGAUACUAGCAAAAUUUCCUCACAUGAGGAUCACCCAUGUAGAAGGCUGUCCUAUCG,apparent Kd,[1],28.7 nM
same,apparent Kd,[2],255 nM
UGAGCCGGCACUGAGGAUAUUCAUAUUAAAACAUGAGGAUCACCCAUGUAGGCCAGAAGGCCUUGGGAGAAGGCAGGUCGGCUCA,apparent Kd,[3],403 nM
same,apparent Kd,[4],20.6 nM
AUAGCUCUCUAGAAGGUCCAACCAGUAUACCAUCAGGUAUAUACGGUAGGGAGGAUAUGGGACAUGAGGAUCACCCAUGUGUAG,apparent Kd,[3],57.8 nM
same,apparent Kd,[4],44.8 nM
GGCUGGUAGCUAGGAUAUGGGCGGUCACAUGAGGAUCACCCAUGUCAACAUCAAAACCAGAUUAACCAGAAGGAGCUGCGGGUU,apparent Kd,[3],36 nM
same,apparent Kd,[4],37.8 nM
AAAAAAAAAAACUAGGAUAUUUAACGGACAACAUGAGGAUCACCCAUGUCACAAAAAAAAAUAGUAAAGAAGGAGUAAAAAAAAAA,apparent Kd,[3],32.7 nM
same,apparent Kd,[4],31.8 nM
CGUCUAUGCCAGAAGGCAUGUCAAAAGACAUGAGGAUCACCCAUGUAAAUGAGGAUAUGGCAUAGACGAAAAGUGCGAAAGCAC,apparent Kd,[3],136 nM
same,apparent Kd,[4],13.6 nM
GGAUUACAUGAGGAUCACCCAUGUGAGGAUAUCGAUGUCCUCAGUCGAGUGCGGGACUCGAGAAGGCACUUGGA,apparent Kd,[1],77 nM
same,apparent Kd,[2],57.5 nM
GUCCUACAUGAGGAUCACCCAUGUGAGGAUAUGGAUUCGCUGGCCGUAGCCAGUGGAUCCAGAAGGCGCGUGAU,apparent Kd,[1],63.1 nM
same,apparent Kd,[2],64.8 nM
CAGUACUGAGGAUAUACAUGAGGAUCACCCAUGUGCUCUAGCUAGGAUACUAGCAUUAGUAGAAGGCAGUACUG,apparent Kd,[1],15 nM
same,apparent Kd,[2],136 nM
UGAUCACAUGAGGAUCACCCAUGUCAGGAUAUCUACAUUGAAGCUGCGGCUUCAAUGUAGAGAAGGGAUAUAAU,apparent Kd,[1],99 nM
same,apparent Kd,[2],229 nM
CGCGAACAGGUUAACAUGAGGAUCACCCAUGUGGACUCAUGGUAGGAUAUCGGGAAGGAGGAAACCGAGAAGGGCUGGUGAGCC,apparent Kd,[3],634 nM
same,apparent Kd,[4],443 nM
CCGGAGACGGGUAGCCUGACAUGAGGAUCACCCAUGUAAUACGAGGAUAUGGAUCCUAAUUGGAUCCAGAAGGUGUCAGGCUAC,apparent Kd,[3],908 nM
same,apparent Kd,[4],729 nM
GUGGUCAGACAUGAGGAUCACCCAUGUGGAAUAAAUAAGGAGAAGGAUAUUAAAUAUAGGAUAUAUAAGAAGGUCUGGUUGGUG,apparent Kd,[3],86.8 nM
same,apparent Kd,[4],95.8 nM
GAAUAUUCGUUGUACAUGAGGAUCACCCAUGUAACUUGACAUGAGGAUAUGGAUUCUAAUUGGAUCCAGAAGGCAUGAAUAUUC,apparent Kd,[3],48.4 nM
same,apparent Kd,[4],21.8 nM
UUGUUGUGUGGAGGAUAUGCACUAACUGUUAGCGCAGAAGGCCACAUGAGGAUCACCCAUGUCCGGGUUACUGCCUAAGGAGUG,apparent Kd,[1],71.9 nM
same,apparent Kd,[2],230 nM
AAAACUUCAGAGAAGGACCCAUUGGCGUAAUGGGUAGGAUAUCUGACUUGAGGUGUCCUGACAUGAGGAUCACCCAUGUAUAAA,apparent Kd,[1],381 nM
same,apparent Kd,[2],46 nM
CUCUUGUCAGGAUAUACGUACGCUUCGGCGGCGAGGAUCAUGUAGAAGGGACAUGAGGAUCACCCAUGUUAGAC,apparent Kd,[1],41.6 nM
same,apparent Kd,[2],44 nM
GUCGCUAGAGGAUAUACAAUGGUAUAUGAUCCUAGUGACAUACAUGAGGAUCACCCAUGUAGAAGGCUAGUAUU,apparent Kd,[1],23.5 nM
same,apparent Kd,[2],19 nM
GAGCGGUGAGCAGGAUAUCCACAUUGCCUCCUACAUGAGGAUCACCCAUGUGGAGAAGGGUUUAUAAGUUCGUGUAUACUCAAU,apparent Kd,[1],10.5 nM
same,apparent Kd,[2],10 nM
GUUGCACAAGUUAACAUGAGGAUCACCCAUGUCAAAAGACAUGAGGAUAUGGAUGUGAAGAUAAUCCAGAAGGCAUAAUGCUAA,apparent Kd,[3],596 nM
same,apparent Kd,[4],129 nM
CGGCGCUGUCGAGAGGAUAUGCGGUGACGGACAUGAGGAUCACCCAUGUUAGCGAUAGCGUUACGGUAGAAGGCUCUACAGUCGC,apparent Kd,[3],76.8 nM
same,apparent Kd,[4],15.4 nM
UAAUCUCAGAUAGGAUAUAUAGGAUAACUUAAGACCUAACAUGAGGAUCACCCAUGUGAUUAUUCGUAGAAGGAUCAUUGACCC,apparent Kd,[4],171 nM
AUACGAAAGAUAGGAUAUACUGAGGUUGAAUGGGUAGAAGGAUCGAUAGUGGAGAAGACAUGAGGAUCACCCAUGUUGUGGAUU,apparent Kd,[3],681 nM
same,apparent Kd,[4],217 nM
UGAAACUACGAGAAGGACAUGUGGUCCUUCAGUUACAUGAGGAUCACCCAUGUAGGAUAUCGUAGUUUCAGGAUCGUGAGAUCG,apparent Kd,[1],34.7 nM
same,apparent Kd,[2],10.4 nM
GCAGGAUAAGUGAGGAUAUACCUCUGGAUACAGAGGUAGAAGGCACAUGAGGAUCACCCAUGUCAUUCACCUGC,apparent Kd,[1],13.3 nM
same,apparent Kd,[2],24.2 nM
AAUAUAAGAGCUGGACUCUAAAGAACAUGAGGAUCACCCAUGUAGGAUAUCAGCACGAUAAGUGCUGAGAAGGACAACCAGCUC,apparent Kd,[1],14.1 nM
same,apparent Kd,[2],14.6 nM
AAUUUGGUCGUAGGAUAUCGGAAGCGGUGCGAACGAGAAGGGCGACAUGAGGAUCACCCAUGUAGCCACGAAGGCGAUCCUUGG,apparent Kd,[1],9.75 nM
same,apparent Kd,[2],16.3 nM
GUUGUGUGAGGAUAUGCCUGGCCGUGAGGCCAGGUUGGGUGGCAGAAGGUACAUGAGGAUCACCCAUGUACGGG,apparent Kd,[1],30 nM
same,apparent Kd,[2],22.7 nM
AUCAGCUCGUCAGGAUAUACGACACUGCGUCAGCAGUGUGGUAAGAUCACAUGAGGAUCACCCAUGUAGAAGGGACGAGCUGAU,apparent Kd,[1],6.87 nM
same,apparent Kd,[2],28.1 nM
AUUAUUUACAUAGGAUAUUGUUACAUGAGGAUCACCCAUGUUUUCAUGGUAUUAAUAUAUUAUUUCAAGAAGGAUGUAGUUACA,apparent Kd,[3],37.4 nM
same,apparent Kd,[4],20.9 nM
GUGGAUAGACGCCCACGUGAGACAUGAGGAUCACCCAUGUACAGAAGGUGGAGCGUUAAUGGUGCCAAGGAUAUGUACAUAAGG,apparent Kd,[2],5.11 nM
GACAUCGCAGGAUAUUAGGGUUUGUACAUGAGGAUCACCCAUGUUAAUUGGGUUAAUGUCUAAGAAGGGCGGUGUC,apparent Kd,[1],147 nM
same,apparent Kd,[2],240 nM
AAUAAGCUAGGAUAUACAUGAGGAUCACCCAUGUGAGGGCACCGCCGGCGCGGGCCCGGUAGAAGGAGCAAUAA,apparent Kd,[1],14.2 nM
same,apparent Kd,[2],13.2 nM
CUAUAGAUAUCAGGAUAUCUAUUUCCUACAUGAGGAUCACCCAUGUAGAUGAUCACCCAUGUAAAGGAGAAGGGAUAUCUAUAG,apparent Kd,[3],361 nM
same,apparent Kd,[4],169 nM
GCAGCGUAUGUAGGAUAUCGGUCAGUUUCUGAUCGAGAAGGACAUGAGGAUCACCCAUGUAAAUUACCGACUUUGUCGGGUUGC,apparent Kd,[1],10.2 nM
same,apparent Kd,[2],20.1 nM
CUGAUGUGAGGAUAUCGGGCUACAGCCCUGCUGCUAGCAAACGAGAAGGCACAUGAGGAUCACCCAUGUAAGAA,apparent Kd,[1],24 nM
same,apparent Kd,[2],28.6 nM
UGCCGUAGAGGAUAUACAUAGAAAUAGAUUCAUGUAAAACUACAUGAGGAUCACCCAUGUAGAAGGCUAUGGCU,apparent Kd,[1],21.6 nM
same,apparent Kd,[2],137 nM
GCUGCAUAUGAGAAGGCGAUCAUGAAACAUGAUCGAGGAUAUCAUGUAAACAUGAGGAUCACCCAUGUAUGGGUAUUAAGCAGC,apparent Kd,[3],282 nM
same,apparent Kd,[4],50.5 nM
AUCAUCUUAUCAGGAUAUGCGAGUCGACGAAAGUAGACAAUCUUGAUAACAUGAGGAUCACCCAUGUAGAAGGGAUGAGAUGAU,apparent Kd,[1],48.1 nM
same,apparent Kd,[2],51.7 nM
